ChEMBL document CHEMBL3112587, “Cytotoxic activity assessment, QSAR and docking study of novel bis-carboxamide derivatives of 4-pyrones synthesized by Ugi four-component reaction” (Eur J Med Chem, 2013)

Columns and labels:
Assay type in all cases: functional, cell-based; call rule not given here
HL-60 = experiment: Cytotoxicity against human HL60 cells after 72 hrs by MTT assay
In short: (§1)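 RPMI 1640 with penicillin/streptomycin and 10% FBS (20% for HL-60), 37 °C, 5% CO2. Seeding was 40,000 HL-60 (suspension), 50,000 LS180 or 30,000 MCF-7 (monolayer) cells/ml, overnight. Half the medium was replaced with 3-4 compound concentrations in duplicate (DMSO ≤0.5% final), 72 h, then MTT 0.5 mg/ml for 4 h. Read 570 nm minus 655 nm. IC50 versus untreated control by linear regression, mean ± SD.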

MCF7 = experiment: Cytotoxicity against human MCF7 cells after 72 hrs by MTT assay; in short: as §1
[1] = Cytotoxicity against human LS180 cells after 72 hrs by MTT assay
In short: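 Seeding was 40,000 HL-60 (suspension), 50,000 LS180 or 30,000 MCF-7 (monolayer) cells/ml, overnight. Half the medium was replaced with 3-4 compound concentrations in duplicate (DMSO ≤0.5% final), 72 h, then MTT 0.5 mg/ml for 4 h. IC50 versus untreated control by linear regression, mean ± SD.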

[2] = Homo sapiens, HL-60, 72 h, read-out: IC50
[3] = Homo sapiens, HL-60, 72 h, read-out: pIC50 (converted)
[4] = Homo sapiens, MCF7, 72 h, read-out: IC50
[5] = Homo sapiens, LS180, 72 h, read-out: IC50

SMILES: COc1cccc2c1C(=O)c1c(O)c3c(c(O)c1C2=O)C[C@@](O)(C(=O)CO)C[C@@H]3O[C@H]1C[C@H](N)[C@H](O)[C@H](C)O1 [DOXORUBICIN]
- IC50 (HL-60; [2]): 0.01 µM

SMILES: Cc1ccc(N(C(=O)c2ccccc2)C(C(=O)NC2CCCCC2)c2cc(=O)c(OCc3ccccc3)co2)cc1 (stereo unspecified)
- IC50 (HL-60; [2]): 11.3 µM
- IC50 (HL-60; [3]): 11.2 µM
- IC50 (MCF7; [4]): 11.2 µM
- IC50 [1, 5]: 20.2 µM

SMILES: CC(C)(C)NC(=O)C(c1cc(=O)c(OCc2ccccc2)co1)N(C(=O)c1ccccc1)c1ccccc1 (stereo unspecified)
- IC50 (HL-60; [2]): 57.3 µM
- IC50 (HL-60; [3]): 57.5 µM
- IC50 (MCF7; [4]): 63.1 µM
- IC50 ([1]; ls180): Not Active

SMILES: O=C(NC1CCCCC1)C(c1cc(=O)c(OCc2ccccc2)co1)N(C(=O)c1ccccc1Cl)c1ccc(Cl)cc1 (stereo unspecified)
- IC50 (HL-60; [2]): 30.5 µM
- IC50 (HL-60; [3]): 30.2 µM
- IC50 (MCF7; [4]): 168 µM
- IC50 ([1]; ls180): Not Active

SMILES: COc1ccc(N(C(=O)c2ccccc2Cl)C(C(=O)NC(C)(C)C)c2cc(=O)cc(-c3ccccc3)o2)cc1 (stereo unspecified)
- IC50 (HL-60; [2]): 13.8 µM
- IC50 (HL-60; [3]): 13.8 µM
- IC50 (MCF7; [4]): 9.1 µM
- IC50 [1, 5]: 16.1 µM

SMILES: O=C(NC1CCCCC1)C(c1cc(=O)c(OCc2ccccc2)co1)N(C(=O)c1ccccc1Cl)c1ccccc1 (stereo unspecified)
- IC50 (HL-60; [2]): 66.2 µM
- IC50 (HL-60; [3]): 66.1 µM
- IC50 (MCF7; [4]): 84.2 µM
- IC50 [1, 5]: 97.3 µM

SMILES: Cc1ccc(N(C(=O)c2ccccc2Cl)C(C(=O)NC2CCCCC2)c2cc(=O)cc(-c3ccccc3)o2)cc1 (stereo unspecified)
- IC50 (HL-60; [2]): 22.2 µM
- IC50 (HL-60; [3]): 22.4 µM
- IC50 (MCF7; mcf7): Not Active
- IC50 ([1]; ls180): Not Active

SMILES: Cc1ccc(N(C(=O)c2ccccc2Cl)C(C(=O)NC(C)(C)C)c2cc(=O)c(OCc3ccccc3)co2)cc1 (stereo unspecified)
- IC50 (HL-60; [2]): 42 µM
- IC50 (HL-60; [3]): 41.7 µM
- IC50 (MCF7; [4]): 53.8 µM
- IC50 [1, 5]: 88.3 µM

SMILES: Cc1ccc(N(C(=O)c2ccccc2Cl)C(C(=O)NC2CCCCC2)c2cc(=O)c(OCc3ccccc3)co2)cc1 (stereo unspecified)
- IC50 (HL-60; [2]): 12.1 µM
- IC50 (HL-60; [3]): 12 µM
- IC50 (MCF7; [4]): 56.3 µM
- IC50 [1, 5]: 63 µM

SMILES: Cc1ccc(N(C(=O)c2ccccc2)C(C(=O)NC(C)(C)C)c2cc(=O)cc(-c3ccccc3)o2)cc1 (stereo unspecified)
- IC50 (HL-60; [2]): 33 µM
- IC50 (HL-60; [3]): 33.1 µM
- IC50 (MCF7; [4]): 54.9 µM
- IC50 [1, 5]: 122 µM

SMILES: COc1ccc(N(C(=O)c2ccccc2Cl)C(C(=O)NC(C)(C)C)c2cc(=O)c(OCc3ccccc3)co2)cc1 (stereo unspecified)
- IC50 (HL-60; [2]): 52.9 µM
- IC50 (HL-60; [3]): 52.5 µM
- IC50 (MCF7; [4]): 47.2 µM
- IC50 [1, 5]: 77.3 µM

SMILES: O=C(NC1CCCCC1)C(c1cc(=O)c(OCc2ccccc2)co1)N(C(=O)c1ccccc1)c1ccc(Cl)cc1 (stereo unspecified)
- IC50 (HL-60; [2]): 14.7 µM
- IC50 (HL-60; [3]): 14.8 µM
- IC50 (MCF7; mcf7): Not Active
- IC50 ([1]; ls180): Not Active

SMILES: COc1ccc(N(C(=O)c2ccccc2Cl)C(C(=O)NC2CCCCC2)c2cc(=O)cc(-c3ccccc3)o2)cc1 (stereo unspecified)
- IC50 (HL-60; hl-60): Not Active
- IC50 (MCF7; mcf7): Not Active
- IC50 ([1]; ls180): Not Active

SMILES: O=C(NC1CCCCC1)C(c1cc(=O)cc(-c2ccccc2)o1)N(C(=O)c1ccccc1Cl)c1ccccc1 (stereo unspecified)
- IC50 (HL-60; [2]): 72 µM
- IC50 (HL-60; [3]): 72.4 µM
- IC50 (MCF7; mcf7): Not Active
- IC50 ([1]; ls180): Not Active

SMILES: CCCCc1ccc(N(C(=O)c2ccccc2Cl)C(C(=O)NC(C)(C)C)c2cc(=O)c(OCc3ccccc3)co2)cc1 (stereo unspecified)
- IC50 (HL-60; [2]): 16.2 µM
- IC50 (HL-60; [3]): 16.2 µM
- IC50 (MCF7; [4]): 28.6 µM
- IC50 [1, 5]: 88.2 µM
